Activity calls are given as the source filed them. The calls are words filed in the database; no cut-off is given here.
Columns and labels:
[1] = biological target: T1, DNA topoisomerase 1 (Homo sapiens) (UniProt P11387); experiment: Inhibition of recombinant topoisomerase-1 (unknown origin) assessed as inhibition of 3'-[32P]-labeled DNA cleavage at 0.1 to 100 uM after 20 mins by PAGE analysis relative to control
T1 sequence (whole entry): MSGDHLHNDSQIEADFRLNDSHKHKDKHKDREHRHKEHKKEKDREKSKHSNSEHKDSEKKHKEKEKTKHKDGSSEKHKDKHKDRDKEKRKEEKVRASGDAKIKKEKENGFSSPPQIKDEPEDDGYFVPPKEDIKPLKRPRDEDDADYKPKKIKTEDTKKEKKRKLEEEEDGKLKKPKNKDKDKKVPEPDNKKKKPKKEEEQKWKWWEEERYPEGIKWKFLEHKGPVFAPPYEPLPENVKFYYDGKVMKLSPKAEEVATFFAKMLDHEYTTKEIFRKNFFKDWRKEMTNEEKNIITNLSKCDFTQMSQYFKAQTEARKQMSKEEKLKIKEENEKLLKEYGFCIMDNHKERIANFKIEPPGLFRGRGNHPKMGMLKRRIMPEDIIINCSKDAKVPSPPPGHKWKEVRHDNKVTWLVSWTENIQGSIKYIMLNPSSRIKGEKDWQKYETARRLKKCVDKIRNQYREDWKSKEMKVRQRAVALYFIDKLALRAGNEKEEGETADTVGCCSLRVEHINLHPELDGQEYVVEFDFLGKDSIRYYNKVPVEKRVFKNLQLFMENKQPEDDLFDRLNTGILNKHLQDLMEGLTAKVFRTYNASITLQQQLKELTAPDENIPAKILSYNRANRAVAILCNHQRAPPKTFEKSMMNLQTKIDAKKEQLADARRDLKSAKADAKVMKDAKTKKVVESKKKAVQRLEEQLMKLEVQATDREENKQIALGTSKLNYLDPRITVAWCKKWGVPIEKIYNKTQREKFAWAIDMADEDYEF

[2] = Cytotoxicity against human NCI60 cells assessed as cell growth at 10 uM relative to vehicle-treated control; type: functional; conditions: read-out: Activity
Procedure, shortened: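 NCI-60 one-dose screen: roughly 60 human cancer cell lines exposed to 10^-5 M (10 μM) compound. Value is growth percent of treated cells relative to vehicle-treated control, averaged across the panel.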

[3] = biological target: Tyrosyl-DNA phosphodiesterase 1 (Homo sapiens, UniProt Q9NUW8); experiment: Inhibition of recombinant TDP1 (unknown origin) using N14Y as substrate after 15 mins by PAGE analysis
Procedure, shortened: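 Substrate is a 5'-[32P]-labelled single-stranded oligonucleotide with a 3'-phosphotyrosine (N14Y). It is incubated with 5 pM recombinant TDP1 ± test compound for 15 min at room temperature. Read-out is a gel.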

MCF7 = experiment: Growth inhibition of human MCF7 cells; type: functional
Procedure, shortened: (§1)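 NCI-60 five-dose testing, 10^-8 to 10^-4 M, given only to compounds with significant growth inhibition in the 10 μM one-dose screen. Five-dose assay may be repeated.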

SN12C = experiment: Growth inhibition of human SN12C cells; type: functional; procedure, shortened: as §1
[4] = Growth inhibition of human SF539 cells; type: functional; conditions: SF-539; procedure, shortened: as §1
DU-145 = experiment: Growth inhibition of human DU145 cells; type: functional; procedure, shortened: as §1
HCT-116 = experiment: Growth inhibition of human HCT116 cells; type: functional; procedure, shortened: as §1
OVCAR-3 = experiment: Growth inhibition of human OVCAR3 cells; type: functional; procedure, shortened: as §1
HOP-62 = experiment: Growth inhibition of human HOP62 cells; type: functional; procedure, shortened: as §1
UACC-62 = experiment: Growth inhibition of human UACC62 cells; type: functional; procedure, shortened: as §1

Chain of Tyrosyl-DNA phosphodiesterase 1 (Q9NUW8 whole entry): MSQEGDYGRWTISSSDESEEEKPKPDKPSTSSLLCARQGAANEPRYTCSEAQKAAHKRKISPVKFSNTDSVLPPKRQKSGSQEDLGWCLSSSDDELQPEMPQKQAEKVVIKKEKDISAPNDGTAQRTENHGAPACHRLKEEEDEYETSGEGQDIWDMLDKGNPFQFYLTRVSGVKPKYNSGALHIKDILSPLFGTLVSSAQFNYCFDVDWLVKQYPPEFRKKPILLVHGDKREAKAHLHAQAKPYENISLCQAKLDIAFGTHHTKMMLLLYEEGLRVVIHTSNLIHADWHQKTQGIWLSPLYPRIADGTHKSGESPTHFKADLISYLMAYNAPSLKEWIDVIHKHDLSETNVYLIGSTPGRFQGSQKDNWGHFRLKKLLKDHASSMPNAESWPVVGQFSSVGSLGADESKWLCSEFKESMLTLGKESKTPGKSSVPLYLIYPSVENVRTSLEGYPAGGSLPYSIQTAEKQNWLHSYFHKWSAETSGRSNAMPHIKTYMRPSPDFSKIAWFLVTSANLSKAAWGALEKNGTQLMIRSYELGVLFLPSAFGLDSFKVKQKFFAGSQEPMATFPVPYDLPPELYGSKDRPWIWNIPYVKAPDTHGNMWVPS

inhibition [1] | IC50 [3] [nM] | GI50 (MCF7) [nM] | GI50 (DU-145) [nM] | GI50 (HCT-116) [nM] | GI50 (OVCAR-3) [nM] | Compound | growth at 10 µM [2] [%] | GI50 (SN12C) [nM] | GI50 [4] [nM] | GI50 (HOP-62) [nM] | GI50 (UACC-62) [nM]
Active | > 111000 | 145 | 550 | 219 | 525 | O=C1c2ccccc2-c2c1c1ccc([N+](=O)[O-])cc1c(=O)n2C[C@H](O)[C@H](O)[C@H](O)CO | -27.5 | 380 | 234 | 407 | 
75% | > 111000 | 56 | 427 | 138 | 398 | O=C1c2ccccc2-c2c1c1ccc([N+](=O)[O-])cc1c(=O)n2C[C@@H](O)CO | -27 | 380 | 309 | 347 | 
75% | > 111000 | 60 | 363 | 138 | 479 | O=C1c2ccccc2-c2c1c1ccc([N+](=O)[O-])cc1c(=O)n2CC(O)CO (racemic) | -17.5 | 355 | 339 | 324 | 
Active |  | 912 | 3160 | 1350 | 1700 | O=C1c2ccccc2-c2c1c1ccc([N+](=O)[O-])cc1c(=O)n2C[C@@H](O)[C@H](O)[C@H](O)CO | -9.21 |  | 1450 | 1910 | 
Active |  | 96 | 457 | 141 | 407 | O=C1c2ccccc2-c2c1c1ccc([N+](=O)[O-])cc1c(=O)n2C[C@H](O)[C@@H](O)[C@H](O)CO | -14.6 | 295 | 214 | 363 | 
Active |  | 501 | 3470 | 1200 | 2140 | O=C1c2ccccc2-c2c1c1ccc([N+](=O)[O-])cc1c(=O)n2C[C@@H](O)[C@@H](O)[C@H](O)CO | -16.1 | 2690 | 1740 |  | 1100

Further lines, the molecule ahead of its results:

Compound | inhibition [1] | IC50 [3] [nM] | GI50 (MCF7) [nM] | GI50 (DU-145) [nM] | GI50 (HCT-116) [nM] | GI50 (OVCAR-3) [nM] | growth at 10 µM [2] [%] | GI50 (SN12C) [nM] | GI50 [4] [nM] | GI50 (HOP-62) [nM] | GI50 (UACC-62) [nM]
COc1cc2c3c(n(C[C@@H](O)[C@@H](O)[C@H](O)[C@H](O)CO)c(=O)c2cc1OC)-c1cc2c(cc1C3=O)OCO2 | Active | > 111000 |  |  |  |  | 79.5 |  |  |  | 
O=C1c2ccccc2-c2c1c1ccc([N+](=O)[O-])cc1c(=O)n2C[C@@H](O)[C@@H](O)[C@H](O)[C@H](O)CO | Active |  | 724 | > 100000 |  | 5250 | 73.2 |  | 3390 | > 100000 | 3470
COc1cc2c3c(n(C[C@@H](O)[C@H](O)[C@H](O)CO)c(=O)c2cc1OC)-c1cc2c(cc1C3=O)OCO2 | 75% | > 111000 | 148 | 50100 | 355 | 50100 | 52.8 | 234 | 174 | 50100 | 155
COc1cc2c3c(n(C[C@@H](O)[C@@H](O)[C@H](O)CO)c(=O)c2cc1OC)-c1cc2c(cc1C3=O)OCO2 | Active | > 111000 | 79 | 2510 | 891 | 794 | 34.7 | 457 | 214 | 676 | 195
COc1cc2c3c(n(C[C@@H](O)CO)c(=O)c2cc1OC)-c1cc2c(cc1C3=O)OCO2 | Active | > 111000 | 29 | 40 | 36 |  | 31.6 | 37 | 32 | 36 | 
COc1cc2c3c(n(C[C@H](O)CO)c(=O)c2cc1OC)-c1cc2c(cc1C3=O)OCO2 | Active | > 111000 | 10 | 34 | 21 | 48 | 7.1 | 30 | 25 | 28 | 17
COc1cc2c3c(n(C[C@@H]4O[C@H](CO)[C@@H](O)[C@H](O)[C@H]4O)c(=O)c2cc1OC)-c1cc2c(cc1C3=O)OCO2 | 50% |  |  |  |  |  | 97.7 |  |  |  | 
COc1cc2c3c(n(C[C@H](O)[C@H](O)[C@H](O)CO)c(=O)c2cc1OC)-c1cc2c(cc1C3=O)OCO2 | 75% |  | 59 | 479 | 148 | 22 | 46.9 | 229 | 28 | 251 | 62
O=C1c2ccccc2-c2c1c1ccc([N+](=O)[O-])cc1c(=O)n2C[C@H](O)[C@@H](O)[C@@H](O)[C@H](O)CO | Active | > 111000 | 2950 | 9550 |  | 6030 | 51.5 | 4270 | 2570 | 5130 | 
O=C1c2ccccc2-c2c1c1ccc([N+](=O)[O-])cc1c(=O)n2C[C@@H]1O[C@H](CO)[C@@H](O)[C@H](O)[C@H]1O | 50% |  |  |  |  |  | 77.4 |  |  |  | 
COc1cc2c3c(n(CC(O)CO)c(=O)c2cc1OC)-c1cc2c(cc1C3=O)OCO2 (racemic) | Active | > 111000 | 21 | 36 | 26 | 52 | 27.1 | 35 | 23 | 31 | 
COc1cc2c3c(n(C[C@H](O)[C@@H](O)[C@H](O)CO)c(=O)c2cc1OC)-c1cc2c(cc1C3=O)OCO2 | Active | > 111000 | 34 | 138 | 59 | 96 | 5.32 | 85 | 21 | 27 | 52
COc1cc2c3c(n(C[C@H](O)[C@@H](O)[C@H](O)[C@H](O)CO)c(=O)c2cc1OC)-c1cc2c(cc1C3=O)OCO2 | 75% | > 111000 |  |  |  |  | 87.5 |  |  |  | 
COc1cc2c3c(n(C[C@H](O)[C@@H](O)[C@@H](O)[C@H](O)CO)c(=O)c2cc1OC)-c1cc2c(cc1C3=O)OCO2 | 50% |  |  |  |  |  | 82.3 |  |  |  | 
